Data as given in ChEMBL document CHEMBL1123290, “Synthesis, antimalarial activity, and quantitative structure-activity relationships of tebuquine and a series of related 5-[(7-chloro-4-quinolinyl)amino]-3-[(alkylamino)methyl] [1,1'-biphenyl]-2-ols and N omega-oxides” (1986).

Columns and labels:
Format in all cases: functional
[1] = test system: Plasmodium berghei; assay: Antimalarial activity in primary screen
[2] = test system: Plasmodium berghei; assay: Change in mean survival time for control (average 6.2 days) versus treated mice (Mus musculus) 72 hrs after 5 mg/kg subcutaneous dose
[3] = test system: Plasmodium berghei; assay: Change in mean survival time for control (average 6.2 days) versus treated mice (Mus musculus) 72 hrs after 640 mg/kg subcutaneous dose
[4] = test system: Plasmodium berghei; assay: (§1) Change in mean survival time for control (average 6.2 days) versus treated mice (Mus musculus) 72 hrs after […] subcutaneous dose
[5] = test system: Plasmodium berghei; assay: Change in mean survival time for control (average 6.2 days) versus treated mice (Mus musculus) 72 hrs after 10 mg/kg subcutaneous dose
[6] = test system: Plasmodium berghei; assay: Change in mean survival time for control (average 6.2 days) versus treated mice (Mus musculus) 72 hrs after […] subcutaneous dose
[7] = test system: Plasmodium berghei; assay: Change in mean survival time for control (average 6.2 days) versus treated mice (Mus musculus) 72 hrs after 20 mg/kg subcutaneous dose
[8] = test system: Plasmodium berghei; assay: Difference in mean survival time in mice (Mus musculus) (control = 6.2 days) after single 40mg/kg subcutaneous dose 72hr post infection
[9] = test system: Plasmodium berghei; assay: Antimalarial activity as 60-day survivors in Plasmodium berghei infected mice (Mus musculus) after single 160mg/kg subcutaneous dose 72 hr post infection
In short: (§2)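 Mice were infected with a normal drug-sensitive Plasmodium berghei strain. At 72 h postinfection each received one subcutaneous dose of compound dissolved or suspended in peanut oil, in five-mouse groups per dose. The read-out was the number of mice alive at 60 days postinfection, which were scored as cured.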

[10] = test system: Plasmodium berghei; assay: Antimalarial activity as 60-day survivors in infected mice (Mus musculus) after single 20 mg/kg subcutaneous dose 72hr post infection; in short: as §2
[11] = test system: Plasmodium berghei; assay: Antimalarial activity as 60-day survivors in infected mice (Mus musculus) after single 320mg/kg subcutaneous dose 72 hr post infection; in short: as §2
[12] = test system: Mus musculus; assay: Antimalarial activity, administered as a single subcutaneous dose of 40 mg/kg, 72 hrs post infection measured as number of mice (Mus musculus) surviving at 60 days post infection; in short: as §2
[13] = test system: Mus musculus; assay: Antimalarial activity, administered as a single subcutaneous dose of 640 mg/kg, 72 hrs post infection measured as number of mice (Mus musculus) surviving at 60 days post infection; in short: as §2
[14] = test system: Mus musculus; assay: Delta MST, difference in mean survival time of the control mice (an average of 6.2 days) from the mean survival time of the treated mice after a single sc dose of 160 mg/kg, 72-h postinfection; conditions: route subcutaneous
[15] = test system: Mus musculus; assay: Antimalarial activity, administered as a single subcutaneous dose of 80 mg/kg, 72 hrs post infection measured as number of mice (Mus musculus) surviving at 60 days post infection; in short: as §2
[16] = test system: Mus musculus; assay: Compound was evaluated for parenteral antimalarial activity against Plasmodium berghei in mice (Mus musculus) after single dose (1.25 mg/kg subcutaneously)
[17] = test system: Plasmodium berghei; assay: Change in mean survival time of Plasmodium berghei infected mice (Mus musculus) on 1.25 mg/kg subcutaneous dose
[18] = test system: Plasmodium berghei; assay: Difference in mean survival time of Plasmodium berghei infected mice (Mus musculus) after 10 mg/kg subcutaneous dose
[19] = test system: Plasmodium berghei; assay: Change in mean survival time for control (average 6.2 days) versus treated mice (Mus musculus) after 160 mg/kg subcutaneous dose
[20] = test system: Plasmodium berghei; assay: Change in mean survival time of Plasmodium berghei infected mice (Mus musculus) after […] subcutaneous dose
[21] = test system: Plasmodium berghei; assay: Change in mean survival time for control (average 6.2 days) versus treated mice (Mus musculus) after 20 mg/kg subcutaneous dose
[22] = test system: Plasmodium berghei; assay: Change in mean survival time for control (average 6.2 days) versus treated mice (Mus musculus) after 320 mg/kg subcutaneous dose
[23] = test system: Plasmodium berghei; assay: Change in mean survival time for control (average 6.2 days) versus treated mice (Mus musculus) after 40 mg/kg subcutaneous dose
[24] = test system: Plasmodium berghei; assay: Change in mean survival time of Plasmodium berghei infected mice (Mus musculus) after 5 mg/kg subcutaneous dose
[25] = test system: Plasmodium berghei; assay: Change in mean survival time in control (average 6.2 days) versus treated mice (Mus musculus) after 80 mg/kg subcutaneous dose
[26] = test system: Plasmodium berghei; assay: as §1; remark: listed apart in the source
[27] = test system: Plasmodium berghei; assay: Change in mean survival time for control (average of 6.2 days) versus treated mice (Mus musculus) 72 hrs after 80 mg/kg subcutaneous dose
[28] = test system: Plasmodium berghei; assay: Change in mean survival time for control (average 6.2 days) versus treated mice (Mus musculus) 72 hrs after 160 mg/kg subcutaneous dose
[29] = test system: Plasmodium berghei; assay: Change in mean survival time for control (average 6.2 days) versus treated mice (Mus musculus) 72 hrs after 320 mg/kg subcutaneous dose
[30] = test system: Mus musculus; assay: Antimalarial activity of compound administered as a single subcutaneous dose of 20 mg/kg, 72 hrs post infection measured as number of mice (Mus musculus) surviving at 60 days post infection; in short: as §2
[31] = test system: Mus musculus; assay: Antimalarial activity of compound administered as a single subcutaneous dose of 320 mg/kg, 72 hrs post infection measured as number of mice (Mus musculus) surviving at 60 days post infection; in short: as §2
[32] = test system: Mus musculus; assay: Antimalarial activity of compound administered as a single subcutaneous dose of 80mg/kg, 72-h postinfection measured as number of mice (Mus musculus) surviving at 60 days postinfection; in short: as §2
[33] = test system: Mus musculus; assay: Antimalarial activity of compound administered as a single subcutaneous dose of 160mg/kg, 72-h postinfection measured as number of mice (Mus musculus) surviving at 60 days postinfection; in short: as §2
[34] = test system: Mus musculus; assay: Antimalarial activity of compound administered as a single subcutaneous dose of 40 mg/kg, 72-h postinfection measured as number of mice (Mus musculus) surviving at 60 days postinfection; in short: as §2
[35] = test system: Mus musculus; assay: Compound was evaluated for parenteral antimalarial activity against Plasmodium berghei in mice (Mus musculus) after single dose (mg/kg subcutaneously) 20
[36] = test system: Mus musculus; assay: Compound was evaluated for parenteral antimalarial activity against Plasmodium berghei in mice (Mus musculus) after single dose (mg/kg subcutaneously) 40
[37] = test system: Mus musculus; assay: Compound was evaluated for parenteral antimalarial activity against Plasmodium berghei in mice (Mus musculus) after single dose (80 mg/kg subcutaneously)

CCN(CC)Cc1cc(Nc2ccnc3cc(Cl)ccc23)cc(-c2cccc(Cl)c2)c1O
ED30 [1]: 17.3 mg/kg | Delta MST [2]: 3.9 days | Delta MST [3]: 21.9 days | Delta MST [4]: 0.3 days | Delta MST [5]: 15.5 days | Delta MST [6]: 1.3 days | Delta MST [7]: 22.4 days | Delta MST [8]: 29.4 days | No. of mice cured [9]: 4 | No. of mice cured [10]: 1 | No. of mice cured [11]: 5 | No. of mice cured [12]: 3 | No. of mice cured [13]: 4 | Delta MST [14]: 31.9 days | No. of mice cured [15]: 2

CCN(CC)Cc1cc(Nc2cc[n+]([O-])c3cc(Cl)ccc23)cc(-c2cccc(C(F)(F)F)c2)c1O
ED30 [1]: 113 mg/kg | Delta MST [16]: 0.3 | Delta MST [17]: 0.3 days | Delta MST [18]: 1.1 days | Delta MST [19]: 21.1 days | Delta MST [20]: -0.1 days | Delta MST [21]: 5.9 days | Delta MST [22]: 24.9 days | Delta MST [23]: 8.5 days | Delta MST [24]: 0.3 days | Delta MST [25]: 11.7 days | Delta MST [26]: 27.9 days | No. of mice cured [11]: 1 | No. of mice cured [13]: 4

CC(C)(C)NCc1cc(Nc2ccnc3cc(Cl)ccc23)cc(-c2ccccc2)c1O
Delta MST [2]: 13.7 days | Delta MST [3]: 13 days | Delta MST [27]: 27.3 days | Delta MST [4]: 0.3 days | Delta MST [5]: 29.5 days | Delta MST [28]: 12.8 days | Delta MST [6]: 5.3 days | Delta MST [7]: 14.8 days | Delta MST [29]: 12.3 days | Delta MST [8]: 20.2 days | No. of mice cured [13]: 1 | No. of mice cured [30]: 1 | No. of mice cured [31]: 1 | No. of mice cured [32]: 1 | No. of mice cured [33]: 1 | No. of mice cured [34]: 2

CCN(CC)Cc1cc(Nc2cc[n+]([O-])c3cc(Cl)ccc23)cc(CN(CC)CC)c1O
Delta MST [35]: 3.9 days | Delta MST [36]: 6.9 days | Delta MST [37]: 8.5 days | No. of mice cured [9]: 1 | No. of mice cured [11]: 3 | No. of mice cured [13]: 3
